ChEMBL document CHEMBL4673272, “Discovery of cyclic sulfonamide derivatives as potent inhibitors of SARS-CoV-2” (Bioorg Med Chem Lett, 2021)

Columns and labels:
[1] = Cytotoxicity against African green monkey Vero cells infected with SARS-CoV-2 betaCoV/KOR/KCDC03/2020 assessed as reduction in cell viability measured after 72 hrs by CellTiter-Glo Luminescent Cell Viability Assay; type: cell-based; details: chlorocebus sabaeus
SARS-CoV-2 = assay: Antiviral activity against SARS-CoV-2 betaCoV/KOR/KCDC03/2020 infected in African green monkey Vero cells assessed as inhibition of virus-induced cytopathic effect measured after 24 hrs by immunofluorescence assay; type: functional, organism-based; details: Severe acute respiratory syndrome coronavirus 2, betaCoV/KOR/KCDC03/2020, Vero
[2] = Selectivity index, ratio of CC50 for African green monkey Vero cells infected with SARS-CoV-2 betaCoV/KOR/KCDC03/2020 to IC50 for SARS-CoV-2 betaCoV/KOR/KCDC03/2020
[3] = Metabolic stability in human microsomes assessed as parent compound remaining incubated for 30 mins; type: ADME, Microsome; details: read-out: Stabilty
[4] = Cmax in rat at 5 mg/kg, iv or 10 mg/kg, po; type: ADME, organism-based; set-up: dose 10 mg/kg; details: in vivo
Method in brief: (§1)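 Rats, n = 3, were dosed at 5 mg/kg IV and 10 mg/kg PO. Cmax, T1/2, clearance and oral bioavailability (F) were derived from these two dosing routes.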

L929 = assay: Cytotoxicity against mouse L929 cells; type: cell-based
Method in brief: (§2)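 Cell-line panel used for cytotoxicity: Vero, African green monkey kidney; HFL-1, human embryonic lung; L929 (NCTC clone 929), mouse fibroblast; NIH 3T3, mouse embryonic fibroblast; CHO-K1, Chinese hamster ovary. Values given in μM.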

CHO-K1 = assay: Cytotoxicity against CHO-K1 cells; type: cell-based, Cricetulus griseus; details: chinese hamster; method in brief: as §2
[5] = Oral bioavailability in rat at 10 mg/kg; type: ADME, organism-based; details: in vivo; method in brief: as §1
hERG (KCNH2) = hERG (KCNH2) (Homo sapiens, UniProt Q12809); assay: Inhibition of human ERG at 10 uM relative to control
[6] = Half life in rat at 5 mg/kg, iv or 10 mg/kg, po; type: ADME, organism-based; details: in vivo; method in brief: as §1
NIH3T3 = assay: Cytotoxicity against mouse NIH/3T3 cells; type: cell-based; method in brief: as §2
[7] = Clearance in rat at 5 mg/kg, iv or 10 mg/kg, po; type: ADME, organism-based; details: in vivo; method in brief: as §1
Vero = assay: Cytotoxicity against African green monkey Vero cells; type: cell-based; details: chlorocebus sabaeus; method in brief: as §2
[8] = Metabolic stability in monkey microsomes assessed as parent compound remaining incubated for 30 mins; type: ADME, Macaca mulatta, Microsome; details: rhesus monkey, read-out: Stabilty
HFL1 = assay: Cytotoxicity against human HFL-1 cells; type: cell-based; method in brief: as §2

Sequence of hERG (KCNH2) (Q12809 whole entry): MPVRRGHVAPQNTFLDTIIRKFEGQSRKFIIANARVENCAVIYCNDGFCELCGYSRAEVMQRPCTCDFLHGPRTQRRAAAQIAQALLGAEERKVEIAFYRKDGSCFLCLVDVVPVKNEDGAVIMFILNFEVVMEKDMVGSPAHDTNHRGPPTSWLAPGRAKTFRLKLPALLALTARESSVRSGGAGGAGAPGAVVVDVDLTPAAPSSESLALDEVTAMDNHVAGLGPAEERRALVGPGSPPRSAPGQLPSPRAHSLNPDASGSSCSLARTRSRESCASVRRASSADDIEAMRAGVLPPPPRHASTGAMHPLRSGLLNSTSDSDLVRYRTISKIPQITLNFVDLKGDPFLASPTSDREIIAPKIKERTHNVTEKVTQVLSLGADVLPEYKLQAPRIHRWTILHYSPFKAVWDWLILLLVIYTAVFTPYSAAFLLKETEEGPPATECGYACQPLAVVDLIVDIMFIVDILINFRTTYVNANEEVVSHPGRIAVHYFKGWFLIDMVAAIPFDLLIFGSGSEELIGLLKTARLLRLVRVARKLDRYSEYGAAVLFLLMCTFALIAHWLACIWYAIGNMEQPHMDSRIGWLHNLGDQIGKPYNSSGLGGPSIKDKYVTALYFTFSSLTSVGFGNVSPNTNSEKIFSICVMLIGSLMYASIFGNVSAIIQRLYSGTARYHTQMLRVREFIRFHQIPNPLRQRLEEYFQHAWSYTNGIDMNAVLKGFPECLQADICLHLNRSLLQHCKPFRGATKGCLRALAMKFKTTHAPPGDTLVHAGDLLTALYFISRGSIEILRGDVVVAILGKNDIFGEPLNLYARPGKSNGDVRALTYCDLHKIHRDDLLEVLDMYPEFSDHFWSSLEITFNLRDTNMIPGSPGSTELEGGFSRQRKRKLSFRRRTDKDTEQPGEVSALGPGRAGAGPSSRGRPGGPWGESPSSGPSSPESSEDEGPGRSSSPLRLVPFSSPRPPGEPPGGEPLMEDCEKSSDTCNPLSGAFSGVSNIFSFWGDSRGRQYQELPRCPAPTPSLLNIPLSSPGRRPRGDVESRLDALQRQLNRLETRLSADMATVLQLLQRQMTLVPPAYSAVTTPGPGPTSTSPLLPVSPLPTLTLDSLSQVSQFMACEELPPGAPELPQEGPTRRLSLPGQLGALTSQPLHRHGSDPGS

Structure (SMILES) | CC50 at 72 h [1] [µM] | IC50 (SARS-CoV-2) [µM] | Ratio CC50/IC50 [2] | other results
N#Cc1cccc(C(=O)C2=C(O)c3ccccc3S(=O)(=O)N2CC(=O)c2ccc(F)c(Cl)c2)c1 | > 25 | > 25 | 1 | 
O=C(CN1C(C(=O)c2cccc(F)c2)=C(O)c2ccccc2S1(=O)=O)Nc1ccc(C(F)(F)F)cc1 | > 25 | 7 | 3.2 | 
N#Cc1cccc(C(=O)C2=C(O)c3ccccc3S(=O)(=O)N2CC(=O)Nc2cccc(OC(F)(F)F)c2)c1 | > 25 | 14.3 | 1.6 | 
O=C(CN1C(C(=O)c2ccc(F)c(Cl)c2)=C(O)c2ccc(F)cc2S1(=O)=O)Nc1ccc(C(F)(F)F)cc1 | > 25 | 0.88 | 30.7 | remaining at 0.5 h [3]: 93%; Cmax [4]: 14330 ng/mL; Activity (L929): 31.4 µM; Activity (CHO-K1): 10.6 µM; F [5]: 77%; inhibition at 10 µM (hERG (KCNH2)): < 1%; t1/2 [6]: 18.5 h; Activity (NIH3T3): 68 µM; CL [7]: 0.67 mL/min/kg; Activity (Vero): 42.1 µM; remaining at 0.5 h [8]: 61%; Activity (HFL1): 44.2 µM
CC(C)C(=O)C1=C(O)c2ccccc2S(=O)(=O)N1CC(=O)Nc1cccc(OC(F)(F)F)c1 | > 25 | 10.8 | 1.9 | 
CCNC(=O)CN1C(C(=O)c2ccccc2)=C(O)c2ccccc2S1(=O)=O | > 25 | > 25 | 1 | 
O=C(CN1C(C(=O)c2ccccc2)=C(O)c2ccccc2S1(=O)=O)Nc1cccc(OC(F)(F)F)c1 | > 25 | 11.5 | 2.1 | 
O=C(CN1C(C(=O)c2ccc(F)cc2)=C(O)c2ccccc2S1(=O)=O)Nc1cccc(F)c1 | > 25 | 15.3 |  | 
O=C(CN1C(C(=O)c2cccc(Cl)c2)=C(O)c2ccccc2S1(=O)=O)Nc1cccc(OC(F)(F)F)c1 | > 25 | 11.9 | 2.1 | 
CN1CCN(c2ccc3c(c2)S(=O)(=O)N(CC(=O)Nc2ccc(C(F)(F)F)cc2)C(C(=O)c2ccc(F)c(Cl)c2)=C3O)CC1 | > 25 | 14 | 1.6 | 
CCN(CC)CCCC(C)Nc1ccnc2cc(Cl)ccc12 (centres undefined) [CHLOROQUINE] | > 25 | 8 | 3.1 | 
N#Cc1ccc(C(=O)C2=C(O)c3ccccc3S(=O)(=O)N2CC(=O)c2ccc(F)c(Cl)c2)cc1 | > 25 | > 25 | 1 | 
O=C(CN1C(C(=O)c2cccc(F)c2)=C(O)c2ccccc2S1(=O)=O)Nc1cccc(OC(F)(F)F)c1 | > 25 | 10.1 | 2.3 | 
O=C(CN1C(C(=O)c2ccc(F)cc2)=C(O)c2ccccc2S1(=O)=O)Nc1ccccc1 | > 25 | > 25 | 1 | 
O=C(CN1C(C(=O)c2ccc(F)c(Cl)c2)=C(O)c2ccc(F)cc2S1(=O)=O)Nc1cccc(Cl)c1 | > 25 | 2.2 | 12.1 | 
O=C(CN1C(C(=O)c2ccc(Cl)cc2)=C(O)c2ccccc2S1(=O)=O)Nc1ccc(C(F)(F)F)cc1 | > 25 | 4 | 6 | 
COc1ccc(C(=O)C2=C(O)c3ccccc3S(=O)(=O)N2CC(=O)Nc2ccc(C(F)(F)F)cc2)cc1 | > 25 | 8.6 | 2.5 | 
O=C(CN1C(C(=O)c2ccc(F)c(Cl)c2)=C(O)c2ccccc2S1(=O)=O)Nc1cccc(OC(F)(F)F)c1 | > 25 | 9.2 | 2.8 | 

Structure (SMILES) | CC50 at 72 h [1] [µM] | IC50 (SARS-CoV-2) [µM] | Ratio CC50/IC50 [2] | other results
O=C(O)/C=C/N1C(C(=O)c2ccc(F)c(Cl)c2)=C(O)c2ccccc2S1(=O)=O | > 25 | > 25 | 1 | 
CC(C)C(=O)C1=C(O)c2ccccc2S(=O)(=O)N1CC(=O)Nc1ccc(C(F)(F)F)cc1 | > 25 | 7.3 | 3 | 
N#Cc1ccc(C(=O)C2=C(O)c3ccccc3S(=O)(=O)N2CC(=O)Nc2ccc(C(F)(F)F)cc2)cc1 | > 25 | 9.3 | 1.4 | 
O=C(CN1C(C(=O)c2ccc(F)cc2)=C(O)c2ccccc2S1(=O)=O)Nc1ccc(C(F)(F)F)cc1 | > 25 | 5.3 | 4.7 | 
O=C(CN1C(C(=O)c2ccc(F)c(Cl)c2)=C(O)c2ccc(F)cc2S1(=O)=O)Nc1cccc(OC(F)(F)F)c1 | > 25 | 3.1 | 8.9 | 
O=C(C1=C(O)c2ccccc2S(=O)(=O)N1Cc1ccccc1)c1ccccc1 | > 25 | > 25 | 1 | 
O=C(CN1C(C(=O)c2cccc(Cl)c2)=C(O)c2ccccc2S1(=O)=O)Nc1ccc(C(F)(F)F)cc1 | > 25 | 4.1 | 5.8 | 
O=C(CN1C(C(=O)c2ccc(F)c(Cl)c2)=C(O)c2ccccc2S1(=O)=O)Nc1ccc(C(F)(F)F)cc1 | > 25 | 2.5 | 11.1 | 
O=C(/C=C/N1C(C(=O)c2ccc(F)c(Cl)c2)=C(O)c2ccccc2S1(=O)=O)Nc1cccc(OC(F)(F)F)c1 | > 25 | 6.6 | 3.6 | 
CNc1ccc2c(c1)S(=O)(=O)N(CC(=O)Nc1ccc(C(F)(F)F)cc1)C(C(=O)c1ccc(F)c(Cl)c1)=C2O | > 25 | 13.8 | 1.3 | 
O=C(CN1C(C(=O)c2ccc(F)cc2)=C(O)c2ccccc2S1(=O)=O)Nc1ccccc1Cl | > 25 | > 25 | 1 | 
N#Cc1cccc(C(=O)C2=C(O)c3ccccc3S(=O)(=O)N2CC(=O)Nc2ccc(C(F)(F)F)cc2)c1 | > 25 | 10.7 | 1.5 | 
O=C(CN1C(C(=O)c2ccc(Cl)cc2)=C(O)c2ccccc2S1(=O)=O)Nc1cccc(OC(F)(F)F)c1 | > 25 | 8.5 | 2.9 | 
O=C(CN1C(C(=O)c2ccc(F)cc2)=C(O)c2ccccc2S1(=O)=O)Nc1cccc(OC(F)(F)F)c1 | > 25 | 8.9 | 2.7 | 
COc1ccc(C(=O)C2=C(O)c3ccccc3S(=O)(=O)N2CC(=O)Nc2cccc(OC(F)(F)F)c2)cc1 | > 25 | 11.6 | 2 | 
CCC(CC)COC(=O)[C@H](C)N[P@](=O)(OC[C@H]1O[C@@](C#N)(c2ccc3c(N)ncnn23)[C@H](O)[C@@H]1O)Oc1ccccc1 [REMDESIVIR] | > 25 | 7.01 | 3.6 | 
N#Cc1ccc(C(=O)C2=C(O)c3ccccc3S(=O)(=O)N2CC(=O)Nc2cccc(OC(F)(F)F)c2)cc1 | > 25 | 14.3 | 1.6 | 
O=C(CN1C(C(=O)c2ccccc2)=C(O)c2ccccc2S1(=O)=O)NC1CCCCC1 | > 25 | > 25 | 1 | 
